Assay results as given in ChEMBL document CHEMBL1137361, “WB4101-related compounds: new, subtype-selective alpha1-adrenoreceptor antagonists (or inverse agonists?)” (J Med Chem, 2006).

Columns and labels:
[1] = molecular target: Alpha adrenergic receptor 1A and 1B (Rattus norvegicus) (UniProt P15823+P43140); experiment: Selectivity for Sprague-Dawley rat adrenergic alpha 1B receptor over adrenergic alpha 1A receptor; format: functional
[2] = molecular target: T1, 5-hydroxytryptamine receptor 1A (Rattus norvegicus, UniProt P19327); experiment: Displacement of [3H]8-OH-DPAT from 5-HT1A receptor in rat hippocampus; format: tissue-based
T1 sequence (P19327 whole entry): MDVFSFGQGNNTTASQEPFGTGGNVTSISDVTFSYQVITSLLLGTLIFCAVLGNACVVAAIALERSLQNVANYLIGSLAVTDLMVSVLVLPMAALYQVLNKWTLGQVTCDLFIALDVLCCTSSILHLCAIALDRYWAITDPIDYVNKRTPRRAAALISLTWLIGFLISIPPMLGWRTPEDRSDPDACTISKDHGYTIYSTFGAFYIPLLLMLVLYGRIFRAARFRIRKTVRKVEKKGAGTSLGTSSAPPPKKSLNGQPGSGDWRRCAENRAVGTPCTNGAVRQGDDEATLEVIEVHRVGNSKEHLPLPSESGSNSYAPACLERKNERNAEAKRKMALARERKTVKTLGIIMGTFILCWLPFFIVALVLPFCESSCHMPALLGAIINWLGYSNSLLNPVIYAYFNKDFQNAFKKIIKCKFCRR
Procedure, shortened: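 Radioligand binding with [3H]-8-OH-DPAT in membrane preparations from rat hippocampus. Affinity is expressed as pKi.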

[3] = molecular target: Alpha adrenergic receptor 1A and 1D (Rattus norvegicus) (UniProt P23944+P43140); experiment: Selectivity for Sprague-Dawley rat adrenergic alpha 1D receptor over adrenergic alpha 1A receptor; format: functional
Alpha adrenergic receptor 1A and 1D (Rattus norvegicus), sequence (P43140 whole entry, looked up, one chain of several): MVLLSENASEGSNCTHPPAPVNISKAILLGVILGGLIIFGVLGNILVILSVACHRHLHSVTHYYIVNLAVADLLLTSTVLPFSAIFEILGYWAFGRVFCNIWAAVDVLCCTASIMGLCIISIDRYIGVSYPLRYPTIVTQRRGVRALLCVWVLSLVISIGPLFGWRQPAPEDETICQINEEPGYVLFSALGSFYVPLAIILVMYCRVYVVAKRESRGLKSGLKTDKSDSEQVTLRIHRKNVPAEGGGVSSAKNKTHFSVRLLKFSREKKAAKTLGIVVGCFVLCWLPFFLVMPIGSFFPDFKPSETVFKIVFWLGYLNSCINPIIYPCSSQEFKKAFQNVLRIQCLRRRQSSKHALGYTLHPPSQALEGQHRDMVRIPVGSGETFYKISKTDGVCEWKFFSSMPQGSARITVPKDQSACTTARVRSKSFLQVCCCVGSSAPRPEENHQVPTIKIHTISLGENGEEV

[4] = molecular target: T2, Alpha-1B adrenergic receptor (Homo sapiens, UniProt P35368); experiment: Displacement of [3H]prazosin from cloned human adrenergic alpha 1B receptor expressed in CHO cells; format: cell-based
T2 sequence (P35368 whole entry): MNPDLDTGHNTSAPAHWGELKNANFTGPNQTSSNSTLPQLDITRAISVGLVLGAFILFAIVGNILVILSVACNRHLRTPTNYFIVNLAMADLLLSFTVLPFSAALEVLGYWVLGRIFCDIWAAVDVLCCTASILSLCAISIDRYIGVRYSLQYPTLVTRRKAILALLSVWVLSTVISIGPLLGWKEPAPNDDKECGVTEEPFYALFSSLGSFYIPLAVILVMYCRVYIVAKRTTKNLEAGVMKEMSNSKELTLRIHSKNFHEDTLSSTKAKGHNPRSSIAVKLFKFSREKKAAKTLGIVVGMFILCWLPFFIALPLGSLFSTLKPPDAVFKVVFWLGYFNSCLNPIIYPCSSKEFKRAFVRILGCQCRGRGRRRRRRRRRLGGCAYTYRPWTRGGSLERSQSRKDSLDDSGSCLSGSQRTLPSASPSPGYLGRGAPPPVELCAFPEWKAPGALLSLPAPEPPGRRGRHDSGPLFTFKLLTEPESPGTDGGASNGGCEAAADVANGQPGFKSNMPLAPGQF
Procedure, shortened: (§1)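 Radioligand binding with [3H]prazosin as the label. Membranes came from CHO cells expressing the cloned human receptor. Affinity is expressed as pKi.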

[5] = molecular target: T3, Alpha-1A adrenergic receptor (Homo sapiens, UniProt P35348); experiment: Displacement of [3H]prazosin from cloned human adrenergic alpha 1A receptor expressed in CHO cells; format: cell-based; procedure, shortened: as §1
T3 sequence (P35348 whole entry): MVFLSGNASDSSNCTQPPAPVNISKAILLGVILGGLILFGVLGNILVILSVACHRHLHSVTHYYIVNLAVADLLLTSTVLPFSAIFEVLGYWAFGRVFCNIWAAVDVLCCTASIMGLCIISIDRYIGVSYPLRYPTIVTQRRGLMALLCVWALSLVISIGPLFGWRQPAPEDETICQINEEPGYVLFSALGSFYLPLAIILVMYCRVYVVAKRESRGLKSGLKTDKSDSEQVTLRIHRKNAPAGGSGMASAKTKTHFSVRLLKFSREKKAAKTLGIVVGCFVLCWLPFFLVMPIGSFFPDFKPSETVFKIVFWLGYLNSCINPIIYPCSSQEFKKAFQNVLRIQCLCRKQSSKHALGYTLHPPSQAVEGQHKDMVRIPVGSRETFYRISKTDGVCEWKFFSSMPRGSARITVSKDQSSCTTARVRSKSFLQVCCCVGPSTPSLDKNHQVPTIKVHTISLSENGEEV

[6] = Selectivity for 5HT1A receptor in rat hippocampus over human adrenergic alpha 1A receptor; format: tissue-based
[7] = molecular target: T4, Alpha-1D adrenergic receptor (Rattus norvegicus, UniProt P23944); experiment: Activity at adrenergic alpha 1D receptor assessed as antagonism on noradrenaline-induced contraction of Sprague-Dawley rat thoracic aorta; format: functional, tissue-based; settings: read-out: pA2 (converted)
T4 sequence (P23944 whole entry): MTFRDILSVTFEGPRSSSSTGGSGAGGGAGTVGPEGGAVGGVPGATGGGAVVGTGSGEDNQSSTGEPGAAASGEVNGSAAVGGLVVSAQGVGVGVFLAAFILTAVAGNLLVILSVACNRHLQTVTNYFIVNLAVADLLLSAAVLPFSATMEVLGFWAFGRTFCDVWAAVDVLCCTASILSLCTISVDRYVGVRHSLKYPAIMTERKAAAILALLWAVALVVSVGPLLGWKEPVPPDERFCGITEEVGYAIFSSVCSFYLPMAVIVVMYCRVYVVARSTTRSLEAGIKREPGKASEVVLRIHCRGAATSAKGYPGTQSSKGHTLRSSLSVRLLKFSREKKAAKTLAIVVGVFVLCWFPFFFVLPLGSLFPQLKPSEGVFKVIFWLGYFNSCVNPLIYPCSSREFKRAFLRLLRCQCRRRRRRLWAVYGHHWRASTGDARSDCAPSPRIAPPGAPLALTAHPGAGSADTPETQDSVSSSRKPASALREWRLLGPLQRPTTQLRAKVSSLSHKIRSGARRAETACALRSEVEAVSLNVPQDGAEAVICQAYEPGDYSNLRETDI
Procedure, shortened: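 Rat thoracic aorta contracted with (-)-noradrenaline. Blocking activity was measured as antagonism of the contraction.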

[8] = molecular target: T5, Alpha-1B adrenergic receptor (Rattus norvegicus, UniProt P15823); experiment: Activity at adrenergic alpha 1B receptor assessed as antagonsim of phenylephrine-induced contraction of Sprague-Dawley rat spleen; format: functional, tissue-based; settings: read-out: pA2 (converted)
T5 sequence (P15823 whole entry): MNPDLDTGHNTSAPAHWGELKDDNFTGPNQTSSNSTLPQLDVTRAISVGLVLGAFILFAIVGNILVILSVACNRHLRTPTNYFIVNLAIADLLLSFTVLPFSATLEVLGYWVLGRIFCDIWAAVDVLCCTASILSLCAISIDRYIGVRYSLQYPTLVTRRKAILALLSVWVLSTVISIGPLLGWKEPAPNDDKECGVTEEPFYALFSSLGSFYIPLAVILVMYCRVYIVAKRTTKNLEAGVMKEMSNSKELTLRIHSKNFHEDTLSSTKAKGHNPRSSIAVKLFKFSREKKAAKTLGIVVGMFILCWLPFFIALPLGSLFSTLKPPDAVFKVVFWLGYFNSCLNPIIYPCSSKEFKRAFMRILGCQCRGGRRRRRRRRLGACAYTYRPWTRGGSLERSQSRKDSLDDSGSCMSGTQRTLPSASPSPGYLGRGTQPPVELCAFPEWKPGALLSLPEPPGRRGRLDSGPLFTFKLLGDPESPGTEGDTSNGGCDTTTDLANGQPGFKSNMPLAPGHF
Procedure, shortened: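 Rat spleen contracted with (-)-phenylephrine. Blocking activity was measured as antagonism of the contraction.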

Alpha adrenergic receptor 1A and 1B (Rattus norvegicus), sequence (P43140 whole entry, looked up, one chain of several): as the sequence (P43140 whole entry, looked up, one chain of several) above

Compound | Selectivity ratio [1] | Ki [2] [nM] | Selectivity ratio [3] | Ki [4] [nM] | Ki [5] [nM] | Selectivity ratio [6] | Kb [7] [nM] | Kb [8] [nM]
COc1ccc2ccccc2c1OCCNC[C@H]1COc2cc3c(cc2O1)CCCC3 | > 955 | 1700 | 245 | 372 | 66.1 | 25.7 | 2570 | > 10000
COc1cc(-c2ccccc2)ccc1OCCNC[C@H]1COc2ccccc2O1 | 0.17 | 74.1 | 0.14 | 186 | 87.1 | 0.9 | 107 | 132
COc1ccc2ccccc2c1OCCNC[C@@H]1COc2ccccc2O1 | 0.25 | 67.6 | 0.17 | 85.1 | 4.57 | 14.8 | 10 | 14.8
COc1cccc(OC)c1OCCNC[C@H]1COc2cc3ccccc3cc2O1 | 0.7 | 347 | 0.05 | 891 | 33.9 | 10.2 | 182 | 2450
COc1cccc(OC)c1OCCNC[C@H]1COc2cc3c(cc2O1)CCCC3 | < 0.3 | 363 | < 0.4 | 575 | 25.1 | 14.5 | 4370 | 2630

The next compounds have a lower Ki [2] than those just listed; values first:

Selectivity ratio [1] | Ki [2] [nM] | Selectivity ratio [3] | Ki [4] [nM] | Ki [5] [nM] | Selectivity ratio [6] | Kb [7] [nM] | Kb [8] [nM] | Compound
< 0.01 | 52.5 | < 0.006 | 11 | 5.62 | 9.3 | 61.7 | 135 | COc1ccc(-c2ccccc2)cc1OCCNC[C@H]1COc2ccccc2O1
1.2 | 6.92 | 0.2 | 17.8 | 1.2 | 5.8 | 1.02 | 7.59 | COc1cccc(-c2ccccc2)c1OCCNC[C@H]1COc2ccccc2O1
0.2 | 11.2 | 0.02 | 15.8 | 1.58 | 7.1 | 0.0209 | 0.204 | COc1ccc2ccccc2c1OCCNC[C@H]1COc2ccccc2O1
0.05 | 8.51 | 0.04 | 19.1 | 2.82 | 3 | 4.07 | 4.47 | COc1ccc2c(c1OCCNC[C@H]1COc3ccccc3O1)CCCC2
